Experimental data: ChEMBL document CHEMBL3856209, “Novel pyrazolopyridine derivatives as potential angiogenesis inhibitors: Synthesis, biological evaluation and transcriptome-based mechanistic analysis” (Eur J Med Chem, 2016)
Calls of active or inactive are those of the source. The rule behind the calls is not given here.

Legend:
[1] = test system: HUVEC; assay: Antimigratory activity in HUVEC at 0.2 to 2 uM after 6 hrs in presence of 5% fetal bovine serum by transwell assay; format: functional, cell-based; conditions: Homo sapiens
In short: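 Serum-starved confluent HUVEC pre-treated overnight with compound or vehicle in 5% FBS medium. Then placed in the upper chamber of 8 µm-pore Transwells (6×10^4 cells/well) and allowed to migrate 6 h toward 5% FBS or starvation medium. Migrated cells fixed, H&E stained, and counted in five fields/well; expressed as % of control; replicates from two independent experiments.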

[2] = test system: EA.hy 926; assay: Antiproliferative activity against human EAhy926 cells assessed as decrease in cell viability at 0.2 to 2 uM after 24 to 48 hrs in presence of 2.5% fetal bovine serum by MTT assay; format: functional, cell-based
In short: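 EA.hy926 seeded at 4×10^3/well, adhered 24 h, and starved 4 h in 0.25% BSA medium. Then treated with compound or 0.1% v/v DMSO in medium with 2.5% FBS for 48 h. MTT 0.5 mg/mL for 4 h, A595 with 630 nm correction, cell number from a standard curve. Expressed as % of DMSO control; replicates from two independent experiments.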

[3] = Antiproliferative activity against human EAhy926 cells assessed as decrease in cell viability after 24 to 48 hrs in presence of 2.5% fetal bovine serum by MTT assay; format: functional, cell-based; conditions: EA.hy 926
In short: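 EA.hy926 in DMEM with 2.5% FBS exposed 48 h to serial 1:2 compound dilutions spanning 0.125–50 μM. Viable cells measured by MTT (0.5 mg/mL, 4 h, A595/630 nm). IC50 (mean ± SEM) fitted by non-linear regression from eight or more points.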

[4] = test system: HUVEC; assay: Inhibition of VEGF-165-induced HUVEC chemotactic migration at 0.2 to 2 uM after 6 hrs by transwell assay; format: functional, cell-based; conditions: Homo sapiens
In short: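 Serum-starved HUVEC were pre-treated overnight with compound or vehicle in 5% FBS medium. Cells were then seeded at 6×10^4 per upper Transwell chamber (8 µm pores) and migrated for 6 h toward VEGF-165 (50 ng/mL) or starvation medium. Migrated cells were ethanol-fixed, stained with H&E and counted in five fields per well. Results are % of control from at least two independent experiments.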

[5] = test system: HUVEC; assay: Antiangiogenic activity in HUVEC assessed as inhibition of VEGF-165-induced tube formation at 0.2 to 2 uM after 24 hrs by matrigel assay; format: functional, cell-based; conditions: Homo sapiens
In short: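 HUVEC seeded at 2×10^4 cells/well on growth factor-reduced Matrigel after pre-starvation, then given compound or vehicle (up to 0.1% v/v DMSO), with or without VEGF-165, for 24 h. Fixed in ice-cold ethanol and stained with haematoxylin-eosin. Tube-like structures counted in at least 5 fields/well and expressed as % of vehicle control; replicates from two independent experiments.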

[6] = test system: HUVEC; assay: Inhibition of total protein tyrosine kinase activity in serum-starved HUVEC at 1 to 4 uM after 2 hrs; format: cell-based; conditions: Homo sapiens
[7] = biological target: Vascular endothelial growth factor receptor 2 (Homo sapiens) (UniProt P35968); assay: Inhibition of VEGF-165-induced VEGFR2 autophosphorylation at Tyr1175 in serum-starved HUVEC at 2 uM preincubated for 2 hrs followed by VEGF-165 induction measured after 5 mins by Western blot analysis; format: cell-based
In short: (§1)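 Serum-starved HUVEC were given 2 µM compound or vehicle for 2 h, then VEGF-165 (50 ng/mL) or PBS for 5 min. Lysates with equal protein were run on SDS-PAGE and immunoblotted for phospho-VEGFR2 (Tyr951, 996, 1056, 1175), p-AKT Ser473, p-ERK1/2 and the total proteins. Detection was by ECL with densitometry. Phospho signals were normalized to total protein, n = 3.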

[8] = biological target: Vascular endothelial growth factor receptor 2 (Homo sapiens) (UniProt P35968); assay: Inhibition of VEGF-165-induced VEGFR2 autophosphorylation in serum-starved HUVEC assessed as decrease in AKT phosphorylation at 2 uM preincubated for 2 hrs followed by VEGF-165 induction measured after 5 mins by Western blot analysis; format: cell-based; in short: as §1
[9] = biological target: Vascular endothelial growth factor receptor 2 (Homo sapiens) (UniProt P35968); assay: Inhibition of VEGF-165-induced VEGFR2 autophosphorylation in serum-starved HUVEC assessed as decrease in ERK1/2 phosphorylation at 2 uM preincubated for 2 hrs followed by VEGF-165 induction measured after 5 mins by Western blot analysis; format: cell-based; in short: as §1
[10] = test system: Mus musculus; assay: Toxicity in C57BL/6 mouse allografted with mouse LLC cells at 0.05 to 0.2 mg/kg, ip administered thrice a week for 2 weeks starting 24 hrs before tumor implantation by clinical test; format: organism-based; conditions: in vivo
In short: (§2)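 Male C57BL/6 mice, 6–8 weeks old, in groups of 5–6, received 5×10^5 LLC cells sc in the right flank. Compound (0.05–0.2 mg/kg) or DMSO vehicle was given ip thrice weekly for 2 weeks, starting 24 h before implantation. Mice were weighed and examined clinically every other day. At end-point, kidney, lung, spleen, liver and heart sections were H&E-stained and examined microscopically.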

[11] = test system: Mus musculus; assay: Toxicity in C57BL/6 mouse allografted with mouse LLC cells assessed as effect on vital organs at 0.05 to 0.2 mg/kg, ip administered thrice a week for 2 weeks starting 24 hrs before tumor implantation by haematoxylin-eosin staining-based microscopic analysis; format: organism-based; conditions: in vivo; in short: as §2
[12] = test system: Lewis lung carcinoma; assay: Antiangiogenic activity in mouse LLC cells allografted in C57BL/6 mouse assessed as decrease of microvessel density in tumor at 0.2 mg/kg, ip administered thrice a week for 2 weeks starting 24 hrs before tumor implantation measured post last dose by IHC analysis; format: functional, organism-based
In short: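 Male 6–8 week C57BL/6 mice (groups of 5–6) inoculated sc in the right flank with 5×10^5 LLC cells. Compound (0.2 mg/kg) or DMSO vehicle given ip thrice weekly for 2 weeks, starting 24 h before implantation. Tumors measured by caliper every other day. At end-point, anti-CD31 IHC (1:100) of tumor sections, with immunoreactive cells counted in six high-power fields.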

[13] = test system: HUVEC (Homo sapiens); assay: Antiproliferative activity against human HUVEC cells assessed as decrease in VEGF-165-induced cell growth at 0.5 to 2 uM after 24 to 48 hrs by MTT assay
[14] = test system: HUVEC (Homo sapiens); assay: Antiproliferative activity against human HUVEC cells assessed as decrease in VEGF-165-induced cell growth at 0.5 to 2 uM after 24 to 48 hrs by CyQUANT cell proliferation assay

Chain of Vascular endothelial growth factor receptor 2 (Homo sapiens) (P35968 whole entry): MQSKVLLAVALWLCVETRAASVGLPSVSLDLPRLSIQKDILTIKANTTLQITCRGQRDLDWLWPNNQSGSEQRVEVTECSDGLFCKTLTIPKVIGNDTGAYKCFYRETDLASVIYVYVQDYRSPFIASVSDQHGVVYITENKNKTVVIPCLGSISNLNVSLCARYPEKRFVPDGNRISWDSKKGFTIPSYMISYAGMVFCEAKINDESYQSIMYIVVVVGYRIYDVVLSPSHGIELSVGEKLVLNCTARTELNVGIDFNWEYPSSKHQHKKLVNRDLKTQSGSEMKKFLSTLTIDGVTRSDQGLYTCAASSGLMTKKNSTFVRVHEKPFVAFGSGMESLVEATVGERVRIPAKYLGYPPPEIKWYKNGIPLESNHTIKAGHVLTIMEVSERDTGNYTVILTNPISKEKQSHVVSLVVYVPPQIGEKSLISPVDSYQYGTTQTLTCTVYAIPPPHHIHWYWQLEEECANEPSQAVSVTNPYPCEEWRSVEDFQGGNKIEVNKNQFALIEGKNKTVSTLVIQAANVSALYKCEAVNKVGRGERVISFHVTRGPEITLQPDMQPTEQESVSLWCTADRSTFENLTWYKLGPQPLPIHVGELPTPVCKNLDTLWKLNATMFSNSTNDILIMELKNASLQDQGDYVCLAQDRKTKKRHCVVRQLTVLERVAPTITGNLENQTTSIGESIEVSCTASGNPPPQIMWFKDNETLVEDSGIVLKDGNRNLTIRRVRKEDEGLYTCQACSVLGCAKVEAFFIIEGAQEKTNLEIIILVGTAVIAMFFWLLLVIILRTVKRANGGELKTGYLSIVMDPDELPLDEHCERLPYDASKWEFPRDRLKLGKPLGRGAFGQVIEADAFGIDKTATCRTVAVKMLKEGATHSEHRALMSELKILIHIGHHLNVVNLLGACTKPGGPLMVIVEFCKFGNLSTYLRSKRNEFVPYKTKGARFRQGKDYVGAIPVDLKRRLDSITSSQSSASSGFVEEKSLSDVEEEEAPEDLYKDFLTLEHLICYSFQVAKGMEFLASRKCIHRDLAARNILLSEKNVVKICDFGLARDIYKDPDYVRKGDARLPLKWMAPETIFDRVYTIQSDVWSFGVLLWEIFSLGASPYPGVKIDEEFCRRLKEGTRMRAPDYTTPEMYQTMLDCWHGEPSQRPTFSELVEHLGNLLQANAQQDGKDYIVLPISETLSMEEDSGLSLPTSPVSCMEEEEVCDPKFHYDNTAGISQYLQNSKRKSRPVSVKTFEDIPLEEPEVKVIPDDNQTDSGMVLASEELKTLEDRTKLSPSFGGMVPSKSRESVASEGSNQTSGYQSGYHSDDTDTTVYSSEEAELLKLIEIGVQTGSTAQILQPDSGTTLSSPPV

COc1ccc(Cn2nc(-c3ccccc3)c3cc(Nc4ccccc4)nc(N4CCNCC4)c32)cc1
Activity [1]: Active | Activity [2]: Active | IC50 [3]: 14.1 µM | inhibition [4]: Active | inhibition [5]: Active | inhibition [6]: Active | inhibition [7]: Active | inhibition [8]: Active | inhibition [9]: Active | Activity [10]: Non-Toxic | Activity [11]: Non-Toxic | Activity [12]: Active | Activity [13]: Active | Activity [14]: Active
